Data: ChEMBL document CHEMBL5038664, “Thieno[2,3-d]pyrimidine-Based Positive Allosteric Modulators of Human Mas-Related G Protein-Coupled Receptor X1 (MRGPRX1)” (J Med Chem, 2022)
Activity calls are given as the source filed them. The calls are words filed in the database; no cut-off is given here.

Assays:
[1] = target: T1, Mas-related G-protein coupled receptor member X1 (Homo sapiens, UniProt Q96LB2); test: Positive allosteric modulator activity at human MRGPRX1 transfected in HEK293 cells in presence of BAM8-22 by Fulo4AM dye based FLIPR assay; assay type: cell-based
[2] = target: T1, Mas-related G-protein coupled receptor member X1; test: Positive allosteric modulator activity at human MRGPRX1 transfected in HEK293 cells assessed as maximal efficacy in presence of BAM8-22 by Fulo4AM dye based FLIPR assay relative to control; assay type: cell-based; conditions: filed as positive allosteric modulator
[3] = Metabolic stability in mouse microsome assessed as compound remaining measured after 30 min in presence of NADPH regenerating system by LC-MS/MS analysis; assay type: ADME, Liver; conditions: microsomes, 0.5 h
[4] = Metabolic stability in mouse microsome assessed as compound remaining measured after 60 min in presence of NADPH regenerating system by LC-MS/MS analysis; assay type: ADME, Liver; conditions: microsomes, 1 h
[5] = Metabolic stability in human microsome assessed as compound remaining measured after 60 min in presence of NADPH regenerating system by LC-MS/MS analysis; assay type: ADME, Liver; conditions: microsomes, 1 h
[6] = Acute toxicity in mouse expressing MRGPRX1 assessed as itching by measuring spontaneous scratching bouts at 100 mg/kg, po measured upto 1 hr; assay type: organism-based; conditions: in vivo
Outline: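 Awake, free-moving humanized MRGPRX1 mice (human MRGPRX1 expressed in nociceptive DRG neurons in place of murine MrgprC11) were dosed orally at 100 mg/kg. Spontaneous behaviour was video-recorded for 0–1 h after dosing, and scratch bouts were counted and compared with vehicle-treated mice.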

[7] = target: T2, Mas-related G-protein coupled receptor member X2 (Homo sapiens) (UniProt Q96LB1); test: Positive allosteric modulator activity at human MRGPRX2 transfected in HEK293 cells at 5 uM in presence of C48/80 by Fluo-4 AM-based FLIPR assay; assay type: cell-based
T2 sequence (whole entry): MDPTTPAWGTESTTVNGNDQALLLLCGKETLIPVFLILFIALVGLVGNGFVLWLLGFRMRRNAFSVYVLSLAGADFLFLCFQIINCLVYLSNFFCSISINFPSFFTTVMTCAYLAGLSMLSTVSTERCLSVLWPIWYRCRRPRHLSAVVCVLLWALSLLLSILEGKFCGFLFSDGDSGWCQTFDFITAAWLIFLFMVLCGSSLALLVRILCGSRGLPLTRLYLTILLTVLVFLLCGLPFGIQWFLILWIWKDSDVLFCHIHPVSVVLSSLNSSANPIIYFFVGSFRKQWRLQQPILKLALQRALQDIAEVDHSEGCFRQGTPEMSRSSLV
Outline: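 MRGPRX2 stably expressed in HEK293 cells; compound tested with an EC20 level of the orthosteric agonist C48/80, calcium response detected with Fluo-4 AM.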

[8] = Acute toxicity in mouse expressing MRGPRX1 assessed as impaired exploratory activity at 100 mg/kg, po by open field test; assay type: organism-based; conditions: in vivo
Outline: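 Naïve humanized MRGPRX1 mice were dosed at 100 mg/kg po, with vehicle-treated mice as a parallel group. Exploratory performance in an open field test was compared with each animal's pre-drug values.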

[9] = Metabolic stability in human microsome assessed as compound remaining measured after 30 min in presence of NADPH regenerating system by LC-MS/MS analysis; assay type: ADME, Liver; conditions: microsomes, 0.5 h
[10] = Tmax in CD1 mouse plasma at 100 mg/kg, po measured upto 6 hrs by LC-MS/MS analysis; assay type: ADME, organism-based; conditions: in vivo
Outline: (§1)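 Male CD-1 mice (25–30 g, n=3 per time point) dosed 100 mg/kg by oral gavage in 5% dimethylacetamide/10% Cremophor EL/10% Tween80/25% PEG400/50% water. Killed at 0.25–6 h; cardiac-puncture plasma, brain and spinal cord collected. Acetonitrile extraction with losartan internal standard, LC/MS/MS; calibration 0.01–10 nmol/mL, 1/x weighting. Tissue-to-plasma ratios by AUC.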

[11] = Tmax in CD1 mouse brain at 100 mg/kg, po measured upto 6 hrs by LC-MS/MS analysis; assay type: ADME, organism-based; conditions: in vivo; outline: as §1
[12] = Tmax in CD1 mouse spinal cord at 100 mg/kg, po measured upto 6 hrs by LC-MS/MS analysis; assay type: ADME, organism-based; conditions: in vivo; outline: as §1
[13] = Ratio of AUClast in CD1 mouse brain to plasma at 100 mg/kg, po measured upto 6 hrs by LC-MS/MS analysis; assay type: ADME, organism-based; outline: as §1
hERG (KCNH2) = hERG (KCNH2) (Homo sapiens, UniProt Q12809); test: Inhibition of hERG at 10 uM relative to control; assay type: toxicity
[14] = Ratio of AUClast in CD1 mouse spinal cord to plasma at 100 mg/kg, po measured upto 6 hrs by LC-MS/MS analysis; assay type: ADME, organism-based; outline: as §1
Mus musculus [15] = test: Analgesic activity in mouse model of sciatic nerve chronic constriction injury-induced neuropathic pain assessed as increase in ipsilateral paw withdrawal latency at 100 mg/kg, po measured at 1 and 2 hrs on day 12 post injury by Hargreaves test; assay type: functional, organism-based; conditions: time 12.0 day
Outline: (§2)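 Humanized MRGPRX1 mice, both sexes, 2–3 months old, 20–30 g, sciatic nerve CCI. Given 100 mg/kg orally (n=4–5/group, vehicle comparator). Heat withdrawal latency by Hargreaves test on days 12 and 26 post-CCI, compared with pre-drug and vehicle; two-way mixed-model ANOVA with Bonferroni test, mean + SD.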

[16] = Acute toxicity in mouse expressing MRGPRX1 at 100 mg/kg, po measured upto 1.5 hrs by rotarod test; assay type: organism-based; conditions: in vivo
Outline: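 Motor coordination was measured by rotarod in naïve humanized MRGPRX1 mice after 100 mg/kg po. Performance was compared with a vehicle-treated group and with pre-treatment values.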

Mus musculus [17] = test: Analgesic activity in mouse model of sciatic nerve chronic constriction injury-induced neuropathic pain assessed as increase in ipsilateral paw withdrawal latency at 100 mg/kg, po measured at 2 hrs post drug on day 26 post injury by Hargreaves test; assay type: functional, organism-based; outline: as §2
Mus musculus [18] = test: Analgesic activity in mouse model of sciatic nerve chronic constriction injury-induced neuropathic pain assessed as increase in contralateral paw withdrawal latency at 100 mg/kg, po measured at 1 and 2 hrs on day 12 post injury by Hargreaves test; assay type: functional, organism-based; conditions: time 12.0 day; outline: as §2
Mus musculus [19] = test: Analgesic activity in mouse model of sciatic nerve chronic constriction injury-induced neuropathic pain assessed as increase in contralateral paw withdrawal latency at 100 mg/kg, po measured at 2 hrs post drug on day 26 post injury by Hargreaves test; assay type: functional, organism-based; outline: as §2
[20] = target: T1, Mas-related G-protein coupled receptor member X1; test: Agonist activity at human MRGPRX1 expressed in HEK293 cells upto 100 uM in absence of BAM8-22 by Fluo-dye based FLIPR assay; assay type: functional, cell-based; conditions: dose microM <=100
Outline: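 Human MRGPRX1 stably expressed in HEK293 cells, 25,000 cells/well, 2 days. Loaded with 2 µM Fluo-4 AM and 1% Trypan Red in HBSS for 50 min at 37°C, then 10 min at room temperature. Serially diluted compound in HBSS added; FLIPR imaging 2 min, signal taken as maximum minus minimum fluorescence.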

[21] = Drug metabolism in human liver microsomes assessed as CYP450 mediated oxidation of parent compound measured after 60 mins by UPLC analysis; assay type: ADME, Microsome; conditions: 1 h

T1 sequence (Q96LB2 whole entry): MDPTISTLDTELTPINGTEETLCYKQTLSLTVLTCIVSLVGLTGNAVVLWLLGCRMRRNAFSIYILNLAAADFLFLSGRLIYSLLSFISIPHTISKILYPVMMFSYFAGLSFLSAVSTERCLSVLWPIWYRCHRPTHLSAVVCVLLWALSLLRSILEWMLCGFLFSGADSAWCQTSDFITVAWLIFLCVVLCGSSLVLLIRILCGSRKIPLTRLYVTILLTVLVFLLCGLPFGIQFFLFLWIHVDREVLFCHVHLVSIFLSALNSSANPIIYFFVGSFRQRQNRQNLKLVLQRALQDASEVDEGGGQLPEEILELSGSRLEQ
Chain of hERG (KCNH2) (Q12809 whole entry): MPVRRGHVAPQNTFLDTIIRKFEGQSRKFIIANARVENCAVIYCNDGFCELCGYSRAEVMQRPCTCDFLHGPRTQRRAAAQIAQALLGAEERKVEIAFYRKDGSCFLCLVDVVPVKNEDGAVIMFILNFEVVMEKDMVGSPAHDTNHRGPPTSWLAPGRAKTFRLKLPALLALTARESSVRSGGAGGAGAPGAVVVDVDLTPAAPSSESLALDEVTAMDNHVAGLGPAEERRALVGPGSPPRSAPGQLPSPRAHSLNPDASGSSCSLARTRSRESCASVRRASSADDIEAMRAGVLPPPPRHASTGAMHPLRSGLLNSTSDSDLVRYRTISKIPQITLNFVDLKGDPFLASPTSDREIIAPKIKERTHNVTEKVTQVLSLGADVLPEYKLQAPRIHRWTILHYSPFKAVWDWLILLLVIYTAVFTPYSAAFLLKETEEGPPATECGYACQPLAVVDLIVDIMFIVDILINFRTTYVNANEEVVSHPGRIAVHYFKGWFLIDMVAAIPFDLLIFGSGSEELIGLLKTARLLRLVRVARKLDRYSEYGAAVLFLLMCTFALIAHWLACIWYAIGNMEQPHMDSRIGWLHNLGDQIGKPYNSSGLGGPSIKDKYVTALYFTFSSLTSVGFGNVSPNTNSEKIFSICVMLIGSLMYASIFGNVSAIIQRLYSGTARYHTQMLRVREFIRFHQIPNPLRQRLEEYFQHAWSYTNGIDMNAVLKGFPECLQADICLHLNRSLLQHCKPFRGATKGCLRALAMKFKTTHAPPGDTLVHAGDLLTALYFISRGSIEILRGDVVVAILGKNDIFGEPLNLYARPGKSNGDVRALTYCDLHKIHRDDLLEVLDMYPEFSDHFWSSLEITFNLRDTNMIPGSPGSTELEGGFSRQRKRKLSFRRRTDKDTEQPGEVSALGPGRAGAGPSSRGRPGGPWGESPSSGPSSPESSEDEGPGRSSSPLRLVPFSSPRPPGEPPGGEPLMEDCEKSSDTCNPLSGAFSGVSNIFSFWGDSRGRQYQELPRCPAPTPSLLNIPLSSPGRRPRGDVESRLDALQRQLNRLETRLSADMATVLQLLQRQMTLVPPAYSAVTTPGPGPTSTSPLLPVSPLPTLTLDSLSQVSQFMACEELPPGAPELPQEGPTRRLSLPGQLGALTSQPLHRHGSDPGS

Compound	EC50 [1]	Emax [2]	Stability [3]	Stability [4]	Stability [5]	Stability [9]	also measured
CC(C)(C)c1sc2ncnc(Oc3ccccc3F)c2c1-c1ccccc1	340 nM	95%	14%	< 5%	78%		
Cc1sc2ncnc(Oc3ccccc3C(F)(F)F)c2c1C	520 nM	95%					
CC(C)(C)c1sc2ncnc(Oc3ccccc3OC(F)(F)F)c2c1-c1ccc(Cl)c(Cl)c1		114%	58%	25%	> 95%	> 95%	Activity [6]: Non-Toxic; Activity [7]: inactive; Activity [8]: Non-Toxic; Tmax [10]: 1 h; Tmax [11]: 1 h; Tmax [12]: 1 h; Kp at 6 h [13]: 2.2; inhibition at 10 µM (hERG (KCNH2)): 50%; Kp at 6 h [14]: 12.7; Activity (Mus musculus [15]): Active; Activity [16]: Non-Toxic; Activity (Mus musculus [17]): Active; Activity (Mus musculus [18]): inactive; Activity (Mus musculus [19]): inactive; Activity [20]: inactive
CC(C)(C)c1sc2ncnc(Oc3ccccc3F)c2c1-c1ccc(F)cc1		145%	7%	< 5%	88%	> 95%	
Cc1sc2ncnc(Oc3ccccc3)c2c1C	1600 nM	89%					
Cc1sc2ncnc(Oc3ccc(C(F)(F)F)cc3)c2c1C	> 100000 nM						
Cc1csc2ncnc(Oc3ccccc3F)c12	1700 nM	94%					
CC(C)(C)c1cc2c(Oc3ccccc3F)ncnc2s1	320 nM	105%	< 5%	< 5%	61%	75%	
Cc1cc2c(Oc3ccccc3F)ncnc2s1	1500 nM	90%					
Fc1ccccc1Oc1ncnc2sccc12	4200 nM	95%					
Cc1sc2ncnc(Oc3ccc(F)cc3)c2c1C	1100 nM	83%					
Cc1ccccc1Oc1ncnc2sccc12	14500 nM	88%					
Cc1ccc(Oc2ncnc3sc(C)c(C)c23)cc1	2700 nM	88%					
Cc1sc2ncnc(Oc3ccccc3F)c2c1C	220 nM	112%	< 5%	< 5%	< 5%	< 5%	Drug metabolism [21]: Metabolite_Detected
Cc1sc2ncnc(Oc3cccc(C(F)(F)F)c3)c2c1C	> 100000 nM						
Cc1sc2ncnc(Oc3cccc(F)c3)c2c1C	30000 nM	55%					
Cc1cccc(Oc2ncnc3sc(C)c(C)c23)c1	25000 nM	40%					
Cc1ccccc1Oc1ncnc2sc(C)c(C)c12	480 nM	118%					
Fc1ccccc1Oc1ncnc2scc(C(F)(F)F)c12	2100 nM	94%	< 5%	< 5%	< 5%	40%	
CC(C)(C)c1sc2ncnc(Oc3ccccc3OC(F)(F)F)c2c1-c1ccc(F)cc1	230 nM	143%	28%	5%	> 95%	> 95%	
